Laboratory results as given in paper PMC7677148 (European Journal of Drug Metabolism and Pharmacokinetics, 2020).
Read-outs that look alike come from different tables or passages of the source.

Key:
[1] = biological target: T1, OATP1B3 (Homo sapiens, UniProt Q9NPD5); assay: OATP1B3 inhibition assay; assay type: cell-based
T1 sequence (Q9NPD5 1-702): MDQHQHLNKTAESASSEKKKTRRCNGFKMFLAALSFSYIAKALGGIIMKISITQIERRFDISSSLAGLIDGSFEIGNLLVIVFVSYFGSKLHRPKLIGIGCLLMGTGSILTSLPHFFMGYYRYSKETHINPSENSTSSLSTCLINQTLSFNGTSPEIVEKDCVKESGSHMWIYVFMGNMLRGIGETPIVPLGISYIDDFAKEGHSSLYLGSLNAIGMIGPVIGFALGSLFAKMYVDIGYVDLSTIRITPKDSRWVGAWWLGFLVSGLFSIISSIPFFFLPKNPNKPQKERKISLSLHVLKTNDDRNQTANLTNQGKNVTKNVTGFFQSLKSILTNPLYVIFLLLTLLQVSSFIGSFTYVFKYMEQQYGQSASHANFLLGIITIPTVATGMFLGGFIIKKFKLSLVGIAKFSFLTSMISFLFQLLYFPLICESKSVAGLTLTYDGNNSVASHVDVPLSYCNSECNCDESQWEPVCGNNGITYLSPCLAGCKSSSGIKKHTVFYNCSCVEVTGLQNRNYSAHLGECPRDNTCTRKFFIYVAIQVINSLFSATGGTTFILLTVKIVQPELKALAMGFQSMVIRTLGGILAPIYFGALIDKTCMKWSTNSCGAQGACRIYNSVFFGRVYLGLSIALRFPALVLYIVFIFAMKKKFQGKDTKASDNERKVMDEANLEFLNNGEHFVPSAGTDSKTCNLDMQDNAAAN

[2] = biological target: T2, OATP2B1 (Homo sapiens, UniProt O94956); assay: OATP2B1 inhibition assay; assay type: cell-based
T2 sequence (O94956 1-709): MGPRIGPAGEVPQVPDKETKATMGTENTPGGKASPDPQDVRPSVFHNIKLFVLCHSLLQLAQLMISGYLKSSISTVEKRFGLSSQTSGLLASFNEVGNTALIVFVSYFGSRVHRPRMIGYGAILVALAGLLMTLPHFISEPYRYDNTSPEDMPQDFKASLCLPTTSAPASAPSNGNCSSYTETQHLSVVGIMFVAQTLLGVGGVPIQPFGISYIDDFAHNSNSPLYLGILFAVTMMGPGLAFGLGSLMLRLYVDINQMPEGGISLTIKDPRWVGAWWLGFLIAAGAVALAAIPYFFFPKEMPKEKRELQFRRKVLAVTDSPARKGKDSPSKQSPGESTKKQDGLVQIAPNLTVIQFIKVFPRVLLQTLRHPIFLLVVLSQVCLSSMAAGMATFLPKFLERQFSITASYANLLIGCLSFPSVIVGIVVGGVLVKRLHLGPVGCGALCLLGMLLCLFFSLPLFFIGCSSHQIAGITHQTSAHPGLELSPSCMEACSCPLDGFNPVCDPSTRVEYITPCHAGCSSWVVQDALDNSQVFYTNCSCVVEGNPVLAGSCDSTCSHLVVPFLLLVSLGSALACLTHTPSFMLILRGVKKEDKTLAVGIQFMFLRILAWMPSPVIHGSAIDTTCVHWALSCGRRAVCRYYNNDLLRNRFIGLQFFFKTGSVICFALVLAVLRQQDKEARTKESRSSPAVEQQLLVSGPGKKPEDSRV
Summary of the method: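 HEK293 cells with tetracycline-inducible OATP2B1, grown in DMEM/Ham's F12/10% FCS and induced with 1 µg/ml tetracycline 72 h before assay. Substrate 1 µM DBF ± test compound (0.1–100 µM, in PBS/2% FCS), 10 min at 37 °C. After washing, median intracellular fluorescence read by flow cytometry. Normalised to non-induced cells. 8 replicates/concentration, 3–5 experiments. IC50 from four-parameter fit. Naringin control inhibitor.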

[3] = biological target: T3, OATP1B1 (Homo sapiens, UniProt Q9Y6L6); assay: OATP1B1 inhibition assay; assay type: cell-based
T3 sequence (Q9Y6L6 1-691): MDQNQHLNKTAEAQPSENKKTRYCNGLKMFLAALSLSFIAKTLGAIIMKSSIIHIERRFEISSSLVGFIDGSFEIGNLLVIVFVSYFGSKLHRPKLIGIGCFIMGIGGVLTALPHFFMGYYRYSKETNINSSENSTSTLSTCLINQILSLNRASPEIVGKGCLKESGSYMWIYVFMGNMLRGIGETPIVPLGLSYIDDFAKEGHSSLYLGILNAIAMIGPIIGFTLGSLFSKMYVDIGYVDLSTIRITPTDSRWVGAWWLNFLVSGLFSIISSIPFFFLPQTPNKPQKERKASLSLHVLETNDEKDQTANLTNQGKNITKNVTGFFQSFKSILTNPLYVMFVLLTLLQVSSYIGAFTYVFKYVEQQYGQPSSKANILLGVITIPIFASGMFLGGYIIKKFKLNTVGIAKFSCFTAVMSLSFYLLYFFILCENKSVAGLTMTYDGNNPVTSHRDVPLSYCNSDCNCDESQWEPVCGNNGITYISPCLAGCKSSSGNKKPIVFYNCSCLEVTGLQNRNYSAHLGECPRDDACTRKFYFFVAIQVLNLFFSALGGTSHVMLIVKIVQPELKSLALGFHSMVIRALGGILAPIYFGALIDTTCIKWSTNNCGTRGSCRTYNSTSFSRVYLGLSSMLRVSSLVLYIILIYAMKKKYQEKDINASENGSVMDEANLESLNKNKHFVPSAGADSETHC
Summary of the method: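 Stably transfected OATP1B1- or OATP1B3-HEK293 cells and empty-vector HEK293 control, grown in DMEM/10% FCS with G418. Cells exposed 10 min at 37 °C to 2.5 µM 8-FcA ± test compound (0.1–100 µM, in PBS/2% FCS). After washing, median intracellular fluorescence read by flow cytometry (30,000 cells, viable gate). With/without-inhibitor ratio normalised to control line. 8 replicates/concentration, 3–5 experiments. Four-parameter fit gives IC50. Rifampicin control.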

[4] = rats; cited from earlier work
[5] = biological target: T3, OATP1B1; conditions: read-out: OATP1B1 IC50; control inhibitor; 8-FcA uptake; cited from earlier work
[6] = biological target: T1, OATP1B3; conditions: read-out: OATP1B3 IC50; control inhibitor; 8-FcA uptake; cited from earlier work

Compound | IC50 [1] [µM] | IC50 [2] [µM] | IC50 [3] [µM] | bioavailability [4] [%] | IC50 [5] [µM] | IC50 [6] [µM] | potency for OATP1B3 relative to rifampicin ([1]; comparison of IC50 values)
C[C@@H]1O[C@@H](O[C@H]2[C@H](Oc3cc(O)c4c(c3)O[C@H](c3ccc(O)cc3)CC4=O)O[C@H](CO)[C@@H](O)[C@@H]2O)[C@H](O)[C@H](O)[C@H]1O [Naringin, naringin, reference compound] | > 100 | 6.9 ± 1.4 | > 100 | – | – | – | –
C[C@@H]1O[C@@H](OC[C@H]2O[C@@H](Oc3cc(O)c4c(c3)O[C@H](c3ccc(O)cc3)CC4=O)[C@H](O)[C@@H](O)[C@@H]2O)[C@H](O)[C@H](O)[C@H]1O [Narirutin, narirutin] | > 100 | 14.2 ± 3.5 | > 100 | – | – | – | –
COc1ccc(-c2cc(=O)c3c(OC)c(OC)c(OC)c(OC)c3o2)cc1OC [Nobiletin, nobiletin] | 6.6 ± 0.4 | 1.6 ± 0.4 | 2.1 ± 0.7 | 36 | – | – | –
CO[C@H]1/C=C/O[C@@]2(C)Oc3c(C)c(O)c4c(O)c(c(/C=N/N5CCN(C)CC5)c(O)c4c3C2=O)NC(=O)/C(C)=C\C=C\[C@H](C)[C@H](O)[C@@H](C)[C@@H](O)[C@@H](C)[C@H](OC(C)=O)[C@@H]1C [Rifampicin, rifampicin] | – | – | – | – | ~2 | ~2 | –
COc1ccc(-c2cc(=O)c3c(OC)c(OC)c(OC)cc3o2)cc1OC [Sinensetin, sinensetin] | 21.1 ± 3.4 | 5.4 ± 0.6 | 8 ± 2.6 | – | – | – | about ten times lower
COc1ccc(-c2cc(=O)c3c(OC)c(OC)c(OC)c(OC)c3o2)cc1 [Tangeretin, tangeretin] | 5.6 ± 1 | 1.6 ± 0.8 | 4.8 ± 1.7 | 27 | – | – | –
